Columns and labels:
recombinant HSP90α = assay type: binding; settings: at 50 μM
KHMTs = test: KHMT inhibition; assay type: biochemical; settings: Supporting Information Graph SI-1
PRMTs = test: PRMT inhibition; assay type: biochemical; settings: Supporting Information Graph SI-1
recombinant GRP94 = assay type: binding; settings: at 50 μM
DNMT = DNMT inhibition; assay type: biochemical; settings: Supporting Information Graph SI-1
MCF-7 cells = test: In situ probe labeling with in-gel TAMRA fluorescence, MCF-7; assay type: cell-based, human; settings: 100 μM competitor, 10 μM probe 4, UV irradiation
Outline: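 MCF-7 cells (RPMI 1640, 10% FCS) at 80–90% confluence were washed and put in serum-free medium. They got 10 μM probe for 1 h at 37 °C, with 100 μM competitor, then 1 h of 365 nm UV. Lysis in RIPA plus protease inhibitors. SDS-PAGE, fluorescence scan, SYPRO Ruby loading control.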

[1] = tested on: K-562, KG-1, MOLM-13, and WM-266–4 cells; test: In situ probe labeling with in-gel TAMRA fluorescence, other cancer cell lines; assay type: cell-based, human; settings: K-562, KG-1, MOLM-13, WM-266–4 cells, 1 h treatment with 10 μM probe, triplicate
Outline: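 Cell media: K-562 in RPMI 1640 with 10% FCS, KG-1 and MOLM-13 with 20% FCS, WM-266–4 in EMEM with 10% FCS. Cells were treated in serum-free medium, in triplicate, with 10 μM probe, control probe or 1% DMSO for 1 h at 37 °C. UV at 365 nm for 1 h, then RIPA lysis. Click with TAMRA-biotin-azide/CuSO4/TCEP/TBTA, SDS-PAGE, in-gel fluorescence, SYPRO Ruby loading control.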

Row | Structure (SMILES) | binding to HSP90α (recombinant HSP90α) | activity against KHMTs (KHMTs) | activity against PRMTs (PRMTs) | binding to GRP94 (recombinant GRP94) | activity against DNMT (DNMT) | labeling of probe 4 after competition (MCF-7 cells) | labeling of band at 100 kDa / fluorescent labeling [1]
1 | COCn1cc(C(=O)NCC[C@H]2O[C@@H](n3cnc4c(N)ncnc43)[C@H](O)[C@@H]2O)c(N)nc1=O [Compound 1, 1-(Methoxymethyl)-N-((5′-deoxyadenosin-5′-yl)methyl)cytosine-5-carboxamide] | no significant binding | inactive | inactive | minor binding | inactive | completely abolished | –
2 | Nc1nc(=O)n(COCc2ccccc2)cc1C(=O)NCC[C@H]1O[C@@H](n2cnc3c(N)ncnc32)[C@H](O)[C@@H]1O [Compound 2] | no significant binding | inactive | inactive | minor binding | inactive | completely abolished | –
3 | C#CCCCC(=O)Nc1ccc(C(=O)c2ccc(NC(=O)CCCCNC(=O)OC(C)(C)C)cc2)cc1 [Compound 5, N-(4-(4-(5-(Boc-amino)pentanamido)benzoyl)phenyl)hex-5-ynamide] | – | – | – | – | – | – | absence of fluorescent labeling
